The nature of assay [1]: Cytotoxicity against human Bel7402 cells by MTT assay. The assay is classed as cell-based. The following applies: Bel-7402.
The subject of assay [2] is Neuron. Nature of the assay: Neuroprotective activity against MPP+-induced neuronal cell injury in neurons (unknown origin). The assay is classed as functional, cell-based.
Assay [3] can be described thus: Cytotoxicity against human HCT8 cells by MTT assay. Format: cell-based. The following applies: HCT-8. On the technique in general: Formazan colour is commonly taken as a measure of viable cells.
The nature of assay [4]: Cytotoxicity against human BGC823 cells by MTT assay. The assay is classed as cell-based. The settings on record: BGC-823.
Assay [5] has as its system L02. Nature of the assay: Hepatoprotective activity against D-galactosamine-induced cell toxicity in human HL-7702 cells assessed as cell survival incubated for 1 hr prior to D-galactosamine-challenge measured after 24 hrs by MTT assay relative to normal cells. Details: concentration or dose not given beside the values. Format: functional. The procedure, abridged:
(§1)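 HL-7702 cells (2 × 10^4 per well) precultured 24 h at 37 °C, 5% CO2 in RPMI 1640 with 10% fetal calf serum, penicillin and streptomycin. Test compound (10 μM) added in fresh medium for 1 h, then 25 mM D-galactosamine for 24 h. MTT 0.5 mg/mL 4 h, formazan in DMSO, OD 492 nm. Survival as % of normal; means ± SD, n = 3; bicyclol 10 μM as positive control.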

The subject of assay [6] is A2780. Nature of the assay: Cytotoxicity against human A2780 cells by MTT assay. The assay is classed as cell-based.
Assay [7] has as its system A549. Nature of the assay: Cytotoxicity against human A549 cells by MTT assay. The assay is classed as cell-based.
A short description of assay [8]: Hepatoprotective activity in human HL-7702 cells assessed as inhibition of D-galactosamine-induced cell toxicity incubated for 1 hr prior to D-galactosamine-challenge measured after 24 hrs by MTT assay relative to control. The assay is classed as functional, L02.
For assay [9], the system named is L02. Nature of the assay: Hepatoprotective activity against D-galactosamine-induced cell toxicity in human HL-7702 cells assessed as cell survival at 10 uM incubated for 1 hr prior to D-galactosamine-challenge measured after 24 hrs by MTT assay relative to normal cells. The assay is classed as functional. The settings on record: read-out: Survival. The procedure, abridged:
as §1

The structures appear in SMILES notation. Activity calls are given as the source filed them. No cut-off for these calls is given here. Bounds are passed on as bounds.

As for `C=C1CC[C@@H]2[C@H]([C@@H]3[C@H]1CC[C@]3(C)O)[C@@]2(C)/C=C/C=C(/C)CO`, the IC50 in assay [1], in [3], in assay [4], in [6] and in [7] was over 10 µM each time. In assay [2], the outcome was inactive. For the same compound, the Survival in assay [5] was determined as 69%. Besides, in assay [8], the “inhibition (INH)” value worked out at 26.1%.

For the compound `C=C1CC[C@@H]2[C@H]([C@@H]3[C@H]1CC[C@]3(C)O)[C@@]2(C)CC/C=C(/C)CO`, the IC50 in [1], in [3], in [4], in assay [6] and in assay [7] was over 10 µM each time. Besides, the outcome in assay [2] was inactive. Further, the Survival in [5] stood at 73%. Further, the “inhibition (INH)” value in assay [8] was 33.6%.

In the case of `C=C1CC[C@@H]2[C@H]([C@@H]3[C@H]1CC[C@]3(C)O)[C@@]2(C)C[C@@H]1C=C(C)C(=O)O1`, the 50% inhibitory concentration (IC50) in [1], in [3], in [4], in assay [6] and in [7] was over 10 µM each time. The outcome in assay [2] was inactive. For the same compound, in assay [5], the Survival was 73%. Moreover, the “inhibition (INH)” value in assay [8] worked out at 33.6%.

On to `COC(=O)c1cc(OC)c2c(c1-c1c(CO)cc(OC)c3c1OCO3)OCO2` [BICYCLOL], for which the viability at 10 µM in [9] worked out at 76%. The “inhibition (INH)” value in [8] was found to be 42.5%.

Consider `C=C1CC[C@@H]2[C@H]([C@@H]3[C@H]1CC[C@]3(C)O)[C@@]2(C)C/C=C/C(C)(C)O`, for which the IC50 in [1], in [3], in [4], in [6] and in assay [7] was over 10 µM in each case. Further, the outcome in assay [2] was inactive. The Survival in assay [5] came out at 70%. In addition, the “inhibition (INH)” value in [8] was found to be 27%.

In the case of `C=C1CC[C@@H]2[C@H]([C@@H]3[C@H]1CC[C@]3(C)O)[C@@]2(C)C(/C=C/C(C)(C)O)OC` (stereo not given in full), the IC50 in assay [1], in assay [3], in assay [4], in [6] and in assay [7] was over 10 µM in each case. For the same compound, the outcome in [2] was inactive.

Take `C=C1CC[C@@H]2[C@H]([C@H]3[C@H](C)CC[C@@H]13)[C@@]2(C)C[C@H](O)/C=C(/C)CO`: the IC50 in assay [1], in assay [3], in assay [4], in assay [6] and in assay [7] was over 10 µM throughout. Moreover, the result in [2] was inactive. Besides, in assay [5], the Survival worked out at 73%. Moreover, the “inhibition (INH)” value in assay [8] is 36.3%.

Turning to `C=C1CC[C@@H]2[C@H]([C@@H]3[C@H]1CC[C@]3(C)O)[C@@]2(C)/C=C/C=C(\C)C=O`, the IC50 in assay [1], in assay [3], in assay [4], in [6] and in assay [7] was over 10 µM in each case. Also, the outcome in assay [2] was inactive. In [5], the Survival stood at 88%. The “inhibition (INH)” value in assay [8] is given as 69.6%.

In the case of `C=C1CC[C@@H]2[C@H]([C@@H]3[C@H]1CC[C@]3(C)O)[C@@]2(C)C[C@H]1C=C(C)C(=O)O1`, the half-maximal inhibitory concentration (IC50) in assay [1], in assay [3], in [4], in assay [6] and in assay [7] was over 10 µM in each case. Further, the result in assay [2] was inactive. Further, the Survival in [5] is on record as 68%. Besides, the “inhibition (INH)” value in assay [8] worked out at 24.3%.

For the compound `C=C1CC[C@@H]2[C@H]([C@@H]3[C@H]1CC[C@]3(C)O)[C@@]2(C)[C@@H]1C(=O)C(C)=C[C@H]1O`, the IC50 in assay [1], in [3], in [4], in assay [6] and in assay [7] was over 10 µM throughout. The outcome in [2] was inactive.

For orientation: IC50 means the concentration needed to halve the response being measured.

These data come from ChEMBL document CHEMBL3085744, “Hepatoprotective prenylaromadendrane-type diterpenes from the gum resin of Boswellia carterii” (J Nat Prod, 2013).
